In ChEMBL document CHEMBL1944596, “7,8-dichloro-1-oxo-β-carbolines as a versatile scaffold for the development of potent and selective kinase inhibitors with unusual binding modes” (J Med Chem, 2012):

Experiments:
[1] = biological target: Serine/threonine-protein kinase pim-3 (Homo sapiens, UniProt Q86V86); assay: Binding affinity to PIM3 assessed as change in thermal denaturation at 10 uM by thermal stability shift assay
In short: (§1)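 Each compound was screened across a kinase panel by thermal stability shift assay. The read-out was the shift in protein melting temperature (ΔTm, in °C) relative to the unliganded kinase. A ΔTm of 4.0 °C served as the hit cutoff.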

[2] = biological target: T1, Serine/threonine-protein kinase PLK4 (Homo sapiens) (UniProt O00444); assay: Binding affinity to PLK4 assessed as change in thermal denaturation at 10 uM by thermal stability shift assay; in short: as §1
T1 sequence (whole entry): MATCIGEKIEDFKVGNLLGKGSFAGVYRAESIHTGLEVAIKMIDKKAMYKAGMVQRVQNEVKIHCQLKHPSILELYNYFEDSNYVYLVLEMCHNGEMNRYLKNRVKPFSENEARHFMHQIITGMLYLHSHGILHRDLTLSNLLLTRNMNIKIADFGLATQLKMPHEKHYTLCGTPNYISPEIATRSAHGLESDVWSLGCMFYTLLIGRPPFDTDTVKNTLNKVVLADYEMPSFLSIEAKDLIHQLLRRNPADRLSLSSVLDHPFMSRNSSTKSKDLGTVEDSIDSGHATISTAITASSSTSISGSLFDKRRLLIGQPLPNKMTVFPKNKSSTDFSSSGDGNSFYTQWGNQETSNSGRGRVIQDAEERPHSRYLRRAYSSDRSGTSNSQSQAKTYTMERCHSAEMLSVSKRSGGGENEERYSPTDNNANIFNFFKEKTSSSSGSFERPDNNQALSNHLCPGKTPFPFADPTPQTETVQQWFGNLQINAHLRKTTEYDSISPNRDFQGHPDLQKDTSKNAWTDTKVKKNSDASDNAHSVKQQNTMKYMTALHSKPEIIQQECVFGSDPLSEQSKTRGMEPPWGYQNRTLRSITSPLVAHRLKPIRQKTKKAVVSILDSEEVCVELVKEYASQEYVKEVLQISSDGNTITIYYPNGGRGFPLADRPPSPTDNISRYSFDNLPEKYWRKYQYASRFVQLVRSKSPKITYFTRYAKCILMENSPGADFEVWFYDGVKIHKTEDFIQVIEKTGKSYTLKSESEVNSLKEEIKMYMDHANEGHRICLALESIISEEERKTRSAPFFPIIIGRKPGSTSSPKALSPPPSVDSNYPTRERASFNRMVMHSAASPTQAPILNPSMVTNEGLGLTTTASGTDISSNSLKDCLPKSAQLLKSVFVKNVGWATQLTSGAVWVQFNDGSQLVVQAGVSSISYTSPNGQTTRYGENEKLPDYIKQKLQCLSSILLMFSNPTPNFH

[3] = biological target: T2, Serine/threonine-protein kinase 17A (Homo sapiens) (UniProt Q9UEE5); assay: Binding affinity to DRAK1 assessed as change in thermal denaturation at 10 uM by thermal stability shift assay; in short: as §1
T2 sequence (whole entry): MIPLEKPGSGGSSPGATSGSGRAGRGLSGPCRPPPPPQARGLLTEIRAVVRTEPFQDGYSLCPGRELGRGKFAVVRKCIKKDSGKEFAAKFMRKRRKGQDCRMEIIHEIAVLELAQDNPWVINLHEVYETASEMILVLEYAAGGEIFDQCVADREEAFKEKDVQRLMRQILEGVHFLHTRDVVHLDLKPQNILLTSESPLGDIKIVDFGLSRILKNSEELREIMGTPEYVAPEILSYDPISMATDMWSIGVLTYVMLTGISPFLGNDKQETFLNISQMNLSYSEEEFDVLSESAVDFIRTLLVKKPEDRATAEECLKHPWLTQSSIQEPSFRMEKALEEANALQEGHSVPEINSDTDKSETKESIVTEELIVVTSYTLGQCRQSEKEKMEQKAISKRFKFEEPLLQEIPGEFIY

[4] = biological target: TGF-beta receptor type-2 (Homo sapiens) (UniProt P37173); assay: Binding affinity to TGFBR2 assessed as change in thermal denaturation at 10 uM by thermal stability shift assay; in short: as §1
Chain of TGF-beta receptor type-2 (Homo sapiens) (P37173 whole entry): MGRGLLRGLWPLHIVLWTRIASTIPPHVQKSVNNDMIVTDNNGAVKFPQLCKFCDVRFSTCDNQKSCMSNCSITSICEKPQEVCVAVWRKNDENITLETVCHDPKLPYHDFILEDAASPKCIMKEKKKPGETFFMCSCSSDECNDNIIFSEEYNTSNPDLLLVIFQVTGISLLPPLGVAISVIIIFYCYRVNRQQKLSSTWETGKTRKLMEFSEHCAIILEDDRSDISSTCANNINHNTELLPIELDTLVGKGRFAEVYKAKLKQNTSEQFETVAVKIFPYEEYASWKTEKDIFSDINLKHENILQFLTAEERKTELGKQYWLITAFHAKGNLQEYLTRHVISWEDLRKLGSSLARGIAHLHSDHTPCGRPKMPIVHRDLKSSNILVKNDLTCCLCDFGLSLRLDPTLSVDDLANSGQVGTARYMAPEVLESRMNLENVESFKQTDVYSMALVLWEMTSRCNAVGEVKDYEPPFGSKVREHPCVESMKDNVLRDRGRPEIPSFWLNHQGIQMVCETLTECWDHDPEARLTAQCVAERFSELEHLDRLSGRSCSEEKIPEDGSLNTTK

[5] = biological target: AP2-associated protein kinase 1 (Homo sapiens) (UniProt Q2M2I8); assay: Binding affinity to AAK1 assessed as change in thermal denaturation at 10 uM by thermal stability shift assay; in short: as §1
Chain of AP2-associated protein kinase 1 (Homo sapiens) (Q2M2I8 whole entry, looked up): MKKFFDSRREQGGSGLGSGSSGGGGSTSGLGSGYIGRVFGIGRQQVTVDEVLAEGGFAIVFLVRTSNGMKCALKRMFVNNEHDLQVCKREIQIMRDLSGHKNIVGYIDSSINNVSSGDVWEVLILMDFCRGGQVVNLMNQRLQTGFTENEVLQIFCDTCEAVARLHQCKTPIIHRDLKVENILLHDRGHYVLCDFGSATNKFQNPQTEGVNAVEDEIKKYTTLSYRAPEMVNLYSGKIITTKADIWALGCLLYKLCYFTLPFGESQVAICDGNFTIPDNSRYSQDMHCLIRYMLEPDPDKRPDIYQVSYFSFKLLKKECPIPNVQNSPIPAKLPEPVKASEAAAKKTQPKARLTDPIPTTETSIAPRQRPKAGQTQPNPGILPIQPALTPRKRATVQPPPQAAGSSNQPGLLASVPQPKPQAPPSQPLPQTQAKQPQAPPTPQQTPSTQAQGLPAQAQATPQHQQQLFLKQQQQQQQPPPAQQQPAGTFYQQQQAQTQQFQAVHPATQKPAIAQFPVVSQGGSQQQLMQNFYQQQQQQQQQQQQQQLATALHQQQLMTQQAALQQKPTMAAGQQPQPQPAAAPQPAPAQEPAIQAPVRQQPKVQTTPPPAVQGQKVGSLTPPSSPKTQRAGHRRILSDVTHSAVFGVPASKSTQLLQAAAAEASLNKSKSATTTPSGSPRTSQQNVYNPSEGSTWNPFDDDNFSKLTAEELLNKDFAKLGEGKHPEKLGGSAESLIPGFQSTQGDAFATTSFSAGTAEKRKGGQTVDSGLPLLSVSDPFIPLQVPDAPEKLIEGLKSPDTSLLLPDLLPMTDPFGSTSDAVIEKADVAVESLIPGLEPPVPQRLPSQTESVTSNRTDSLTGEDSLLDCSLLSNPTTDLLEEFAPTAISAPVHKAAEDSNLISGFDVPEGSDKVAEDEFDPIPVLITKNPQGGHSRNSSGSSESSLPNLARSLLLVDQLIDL

[6] = biological target: Ribosomal protein S6 kinase alpha-1 (Homo sapiens) (UniProt Q15418); assay: Binding affinity to RSK1 assessed as change in thermal denaturation at 10 uM by thermal stability shift assay
Chain of Ribosomal protein S6 kinase alpha-1 (Homo sapiens) (Q15418 whole entry, looked up): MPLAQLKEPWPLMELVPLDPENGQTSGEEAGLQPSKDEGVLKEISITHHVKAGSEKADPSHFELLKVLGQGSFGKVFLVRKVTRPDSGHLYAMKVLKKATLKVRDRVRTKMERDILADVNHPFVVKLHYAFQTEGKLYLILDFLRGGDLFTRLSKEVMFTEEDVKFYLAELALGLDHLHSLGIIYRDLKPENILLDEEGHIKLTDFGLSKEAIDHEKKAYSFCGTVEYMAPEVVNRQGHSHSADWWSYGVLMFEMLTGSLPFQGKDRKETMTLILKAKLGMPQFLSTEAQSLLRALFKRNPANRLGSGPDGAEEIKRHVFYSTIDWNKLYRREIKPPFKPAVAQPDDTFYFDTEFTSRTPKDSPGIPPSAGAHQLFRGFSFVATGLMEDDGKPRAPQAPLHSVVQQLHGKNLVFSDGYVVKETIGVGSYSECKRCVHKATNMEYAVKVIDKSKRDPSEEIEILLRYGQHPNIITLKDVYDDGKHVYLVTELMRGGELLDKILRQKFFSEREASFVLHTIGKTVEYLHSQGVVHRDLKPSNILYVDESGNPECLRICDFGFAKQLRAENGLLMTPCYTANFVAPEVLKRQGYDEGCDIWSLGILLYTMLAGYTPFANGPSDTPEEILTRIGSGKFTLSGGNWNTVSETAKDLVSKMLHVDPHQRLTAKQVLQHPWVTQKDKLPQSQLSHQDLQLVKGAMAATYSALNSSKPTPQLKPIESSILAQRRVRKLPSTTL

| Compound | ΔTm [1] | ΔTm [2] | ΔTm [3] | ΔTm [4] | ΔTm [5] | ΔTm [6] |
| --- | --- | --- | --- | --- | --- | --- |
| Cn1c2c(c3ccc(Cl)c(Cl)c31)C(C#N)C(C)(C)NC2=O (stereo not drawn) | 6.2 °C | 5.1 °C | 5.8 °C | 8.1 °C | 2.2 °C | 1.8 °C |
| CCN1CCC2(CC1)NC(=O)c1c(c3ccc(Cl)c(Cl)c3n1C)C2C#N (racemic) | 7.1 °C | 3.2 °C | 1.6 °C | 0.3 °C | 0.2 °C | 0 °C |
| N#CC1c2c([nH]c3c(Cl)c(Cl)ccc23)C(=O)NC12CCCCC2 (racemic) | 4.9 °C | 1.3 °C | 2.2 °C |  | 2.4 °C | 0.4 °C |
| Cn1c2c(Cl)c(Cl)ccc2c2cc[nH]c(=O)c21 | 3.6 °C | 1.7 °C | 6.2 °C | 10.1 °C | 4.6 °C | 4.6 °C |
| Cn1c2c(c3ccc(Cl)c(Cl)c31)C(C#N)C1(CCNCC1)NC2=O (racemic) | 9.6 °C | 6.8 °C | 4.3 °C |  | 1.5 °C | 1 °C |
| CCC1(CC)NC(=O)c2c(c3ccc(Cl)c(Cl)c3n2C)C1C#N (stereo not drawn) | 3.4 °C | 4.6 °C | 2.6 °C | 5 °C | 1.7 °C | 0.5 °C |
| Cn1c2c(c3ccc(Cl)c(Cl)c31)C(C#N)C1(CCN(C(=O)OC(C)(C)C)CC1)NC2=O (racemic) | 0.6 °C | 0.1 °C | 0.6 °C |  | 0.3 °C | 0 °C |
| CC(=O)NCC1c2c(n(C)c3c(Cl)c(Cl)ccc23)C(=O)NC1(C)C (racemic) | 0.7 °C | 1 °C | 0.9 °C | 1.5 °C | 0.2 °C | 0.7 °C |
| Cn1c2c(Cl)c(Cl)ccc2c2cc(N)[nH]c(=O)c21 | 3.6 °C | 2 °C | 6.9 °C | 7.9 °C | 2 °C | 3.1 °C |
| CC1(C)NC(=O)c2[nH]c3c(Cl)c(Cl)ccc3c2C1C#N (stereo not drawn) | 4 °C | 1.7 °C | 3 °C | 6.8 °C | 1.1 °C | 1.4 °C |
| Cn1c2c(c3ccc(Cl)c(Cl)c31)C(CN)C(C)(C)NC2=O (racemic) | 3.7 °C | 2.7 °C | 7.5 °C | 3 °C | 0.8 °C | 0.4 °C |
| Cn1c2c(c3ccc(Cl)c(Cl)c31)C(C#N)C1(CCCC1)NC2=O (stereo not drawn) | 3.8 °C | 2.5 °C | 2 °C | 2.2 °C | 1.5 °C | 0.5 °C |
| CN1CCC2(CC1)NC(=O)c1c(c3ccc(Cl)c(Cl)c3n1C)C2C#N (racemic) | 7.2 °C | 3.3 °C | 2.7 °C | 1.1 °C | 0.9 °C | 0.5 °C |
| Cn1c2c(c3ccc(Cl)c(Cl)c31)C(C#N)C1(CCOCC1)NC2=O (stereo not drawn) | 4.7 °C | 2.7 °C | 2.7 °C | 2.6 °C | 2.6 °C | 0.6 °C |
| Cn1c2c(Cl)c(Cl)ccc2c2cn[nH]c(=O)c21 | 2.3 °C | 1.5 °C | 3.5 °C | 10.4 °C | 3.9 °C | 1.7 °C |
| Cn1c2c(c3ccccc31)C(C#N)C(C)(C)NC2=O (stereo not drawn) | 1.3 °C | 0.9 °C | 0.5 °C | 2.9 °C | 0.6 °C | 0.4 °C |
